How the values were obtained:
[1] = humans, cited from earlier work
[2] = test system: renal proximal tubule cells; type: in vivo, mouse; settings: 5 minutes (NS^TMR) or 5 or 60 minutes after iv injection
C57BL/6J mice [3] = experiment: Blood ionized calcium after iv injection in mice; type: in vivo, mouse; settings: iv 50 nmol/kg; for peak blood Ca^2+ increase above pre-injection (t = 0) level: n = 6 per group
C57BL/6J mice [4] = experiment: Blood 1,25; type: in vivo, mouse; settings: iv 50 nmol/kg; for blood 1,25(OH)2D relative to vehicle-injected mice: 2 hours after injection
[5] = Persistence of injected ligand in mouse blood and urine; settings: mice, iv 50 nmol/kg, 1 μL plasma in PBS, n = 6
human PTHR1 = target: T1, human PTHR1 (Homo sapiens, UniProt Q03431); experiment: cAMP signaling; type: cell-based; settings: GP-2.3 cells; for Emax (cAMP-dependent luminescence): vehicle 1.3 ± 0.1, means ±SEM of 10 experiments
T1 sequence (Q03431 27-593): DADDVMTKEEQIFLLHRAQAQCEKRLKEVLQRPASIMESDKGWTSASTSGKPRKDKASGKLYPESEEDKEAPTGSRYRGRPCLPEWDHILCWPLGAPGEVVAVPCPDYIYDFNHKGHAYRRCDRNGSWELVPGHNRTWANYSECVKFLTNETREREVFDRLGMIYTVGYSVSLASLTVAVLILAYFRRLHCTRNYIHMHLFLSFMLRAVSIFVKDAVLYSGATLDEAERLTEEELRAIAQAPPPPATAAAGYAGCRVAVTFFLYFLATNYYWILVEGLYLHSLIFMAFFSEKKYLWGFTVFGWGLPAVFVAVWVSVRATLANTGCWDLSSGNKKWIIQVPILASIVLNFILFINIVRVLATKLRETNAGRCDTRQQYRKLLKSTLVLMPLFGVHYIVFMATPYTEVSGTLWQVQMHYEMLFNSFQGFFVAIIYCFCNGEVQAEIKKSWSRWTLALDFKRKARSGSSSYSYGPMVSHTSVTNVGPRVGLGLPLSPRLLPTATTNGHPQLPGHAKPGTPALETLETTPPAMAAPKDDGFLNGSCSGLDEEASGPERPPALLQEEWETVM

C57BL/6J mice [6] = experiment: Plasma Pi after iv injection in mice; type: in vivo, mouse; settings: iv 50 nmol/kg; for time of Pi nadir: after injection; for decline of blood phosphate (Pi) at the nadir: n = 6 per group
[7] = test system: PTHR1-expressing GP-2.3 cells; experiment: Confocal microscopy of ligand internalization in GP-2.3 and GS-22A cells; type: cell-based, human; settings: 100 nM; for ligand localization in GP-2.3 cells: 15 minutes at 21°C, confocal TMR fluorescence; for TMR fluorescence in parental GS-22A cells (not transfected with PTHR1): confocal microscopy
Method in brief: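 GP-2.3 cells (HEK-293 with stable human PTHR1 and glosensor) and parental GS-22A cells (glosensor only) were grown on coverslips to ~75% confluence. Cells were exposed to TMR-ligand at 100 nM in HBB for 15 min at 21°C, or for 30 min at 4°C to block internalization. They were then rinsed thrice, fixed in 4% formalin for 5 min and mounted with DAPI. Confocal imaging used 405/559 nm excitation.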

C57BL/6J mice [8] = experiment: Urinary fractional excretion of Ca and Pi after iv injection in mice; type: in vivo, mouse; settings: iv 50 nmol/kg, spot urine

Row | Emax (cAMP-dependent luminescence) (human PTHR1) [cps × 10^−3] | Substance | immunostained phosphorylated PKA substrate in kidney sections [2] | peak blood Ca^2+ increase above pre-injection (t = 0) level (C57BL/6J mice [3]) | time of return of blood Ca^2+ to baseline (C57BL/6J mice [3]; post-injection) [h] | blood 1,25(OH)2D relative to vehicle-injected mice (C57BL/6J mice [4]) | time of Pi nadir (C57BL/6J mice [6]) [h] | decline of blood phosphate (Pi) at the nadir (C57BL/6J mice [6]) [%] | ligand localization in GP-2.3 cells [7] | TMR fluorescence in parental GS-22A cells (not transfected with PTHR1) [7] | also measured
1 | – | PTH(1-34) | – | – | – | – | – | – | – | – | half-time (t1/2) of disappearance from the circulation ([1]; injected intravenously): 10 ± 0.5 min; half-time ([1]; subcutaneous injection): about 1 hour
2 | – | PTH(1-84) | – | – | – | – | – | – | – | – | serum half-time ([1]; injected subcutaneously): about 2.5 hours
3 | – | TMR-NNGEDHSQITKV [NS^TMR, reference compound] | little or no green fluorescence | – | – | – | – | – | – | – | –
4 | 184 ± 12 | [Lys^13(TMR), Cys^35]PTH(1-35) [PTH^TMR] | clear staining for pPKA substrate | ~ 8% | ≤ 24 | about threefold | 1 | 27 | located predominantly in internalized vesicles | No such TMR fluorescence was observed | last time point at which plasma TMR fluorescence was detected [5]: 2 h; time of return of Pi to baseline (C57BL/6J mice [6]): ≤ 4 h
5 | 178 ± 14 | [Lys^13(tetramethyl rhodamine {TMR}), Cys^35(PEG-20,000 Da)]PTH(1-35) [PEG-PTH^TMR] | at least comparable to that observed with the PTH^TMR ligand | ~ 21% | 96 | about threefold | 2 | 42 | located predominantly in internalized vesicles | No such TMR fluorescence was observed | time of peak blood Ca^2+ (C57BL/6J mice [3]; post-injection): 24 h; blood 1,25(OH)2D (C57BL/6J mice [4]; 24 hours after injection): marked increases; duration of effects on urinary fractional excretion of Ca and Pi (C57BL/6J mice [8]): up to 24 hours; potency (EC50) relative to PTH(1-34) and PTH^TMR (human PTHR1; cAMP): about three- to fivefold weaker

Reference: paper PMC5199614 (Journal of bone and mineral research : the official journal …, 2016)
